{
  "source": "ChEMBL document CHEMBL1142456",
  "about": "“4-Anilino-7-alkenylquinoline-3-carbonitriles as potent MEK1 kinase inhibitors” (Bioorg Med Chem, 2008)",
  "key": {"[1]": {"experiment": "Plasma concentration in mouse at 50 mg/kg, po after 4 hrs", "type": "ADME, organism-based", "design": "dose 50 mg/kg, route oral", "in_short": "(§1)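 Nude mice given a single 50 mg/kg oral dose. Blood levels measured at 2 and 4 h (one compound at 1 h), three mice per measurement, with coefficient of variation reported.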"}, "[2]": {"experiment": "Plasma concentration in mouse at 50 mg/kg, po after 2 hrs", "type": "ADME, organism-based", "design": "dose 50 mg/kg, route oral", "in_short": "as §1"}, "[3]": {"experiment": "Oral bioavailability in female rat at 10 mg/kg", "type": "ADME, organism-based", "details": "in vivo"}, "[4]": {"experiment": "Volume of distribution at steady state in nude mouse at 2 mg/kg, iv", "type": "ADME, organism-based", "design": "dose 2 mg/kg, route intravenous", "details": "in vivo, read-out: Vdss", "in_short": "(§2)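 Female nude mice given a single dose, 2 mg/kg iv in 0.5% methylcellulose/1% Tween 80 brought to pH 3 with aqueous HCl, or 50 mg/kg by oral gavage. Three mice per group were bled by cardiac stick under isoflurane at 0.25, 0.5, 1, 4, 8 and 24 h and plasma collected. Cl, Vss, T1/2, Cmax, AUC extrapolated to infinity and %F were derived.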"}, "[5]": {"experiment": "Clearance in nude mouse at 2 mg/kg, iv", "type": "ADME, organism-based", "design": "dose 2 mg/kg, route intravenous", "details": "in vivo", "in_short": "as §2"}, "[6]": {"experiment": "Oral bioavailability in nude mouse at 50 mg/kg", "type": "ADME, organism-based", "details": "in vivo", "in_short": "as §2"}, "[7]": {"experiment": "Apparent permeability across PAMPA membrane", "type": "ADME", "details": "read-out: permeability", "in_short": "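Permeability measured in a PAMPA assay, reported in cm/s.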"}, "[8]": {"experiment": "AUC (infinity) in female rat at 10 mg/kg, po", "type": "ADME, organism-based", "design": "time infinity, dose 10 mg/kg, route oral", "details": "plasma"}, "[9]": {"experiment": "AUC (infinity) in male rat at 10 mg/kg, po", "type": "ADME, organism-based", "design": "time infinity, dose 10 mg/kg, route oral", "details": "plasma"}, "[10]": {"experiment": "Half life in female rat at 1 mg/kg, iv", "type": "ADME, organism-based", "design": "dose 1 mg/kg, route intravenous", "details": "in vivo"}, "[11]": {"experiment": "Metabolic stability in mouse liver microsomes", "type": "ADME, Microsome", "in_short": "(§3)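 Stability measured as half-life on exposure to male CD-1 mouse and rat liver microsomes.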"}, "[12]": {"experiment": "Cmax in nude mouse at 50 mg/kg, po", "type": "ADME, organism-based", "design": "dose 50 mg/kg, route oral", "details": "in vivo", "in_short": "as §2"}, "[13]": {"experiment": "Oral bioavailability in male rat at 10 mg/kg", "type": "ADME, organism-based", "details": "in vivo"}, "[14]": {"experiment": "Cmax in male rat at 10 mg/kg, po", "type": "ADME, organism-based", "design": "dose 10 mg/kg, route oral", "details": "in vivo"}, "[15]": {"experiment": "Volume of distribution at steady state in male rat at 1 mg/kg, iv", "type": "ADME, organism-based", "design": "dose 1 mg/kg, route intravenous", "details": "in vivo, read-out: Vdss"}, "[16]": {"experiment": "Half life in male rat at 1 mg/kg, iv", "type": "ADME, organism-based", "design": "dose 1 mg/kg, route intravenous", "details": "in vivo"}, "[17]": {"experiment": "Half life in nude mouse at 2 mg/kg, iv", "type": "ADME, organism-based", "design": "dose 2 mg/kg, route intravenous", "details": "in vivo", "in_short": "as §2"}, "[18]": {"experiment": "AUC (infinity) in nude mouse at 50 mg/kg, po", "type": "ADME, organism-based", "design": "time infinity, dose 50 mg/kg, route oral", "details": "plasma", "in_short": "as §2"}, "[19]": {"experiment": "Metabolic stability in CD1 rat liver microsomes", "type": "ADME, Microsome", "in_short": "as §3"}, "[20]": {"experiment": "Volume of distribution at steady state in female rat at 1 mg/kg, iv", "type": "ADME, organism-based", "design": "dose 1 mg/kg, route intravenous", "details": "in vivo, read-out: Vdss"}, "[21]": {"experiment": "Clearance in male rat at 1 mg/kg, iv", "type": "ADME, organism-based", "design": "dose 1 mg/kg, route intravenous", "details": "in vivo"}, "[22]": {"experiment": "Cmax in female rat at 10 mg/kg, po", "type": "ADME, organism-based", "design": "dose 10 mg/kg, route oral", "details": "in vivo"}, "[23]": {"experiment": "Clearance in female rat at 1 mg/kg, iv", "type": "ADME, organism-based", "design": "dose 1 mg/kg, route intravenous", "details": "in vivo"}, "[24]": {"experiment": "Plasma concentration in mouse at 50 mg/kg, po after 1 hr", "type": "ADME, organism-based", "design": "dose 50 mg/kg, route oral", "in_short": "as §1"}},
  "data": [
    {"smiles": "Cn1ccnc1Sc1ccc(Nc2c(C#N)cnc3cc(/C=C/CCN4CCCC4)ccc23)cc1Cl", "values": [
      {"measurement": "concentration at 4 h", "setting": "[1]", "value": 82, "unit": "ng/mL"},
      {"measurement": "concentration at 2 h", "setting": "[2]", "value": 319, "unit": "ng/mL"}
    ]},
    {"smiles": "Cn1ccnc1Sc1ccc(Nc2c(C#N)cnc3cc(/C=C/CCN4CCOCC4)ccc23)cc1Cl", "values": [
      {"measurement": "concentration at 4 h", "setting": "[1]", "value": 22, "unit": "ng/mL"},
      {"measurement": "concentration at 2 h", "setting": "[2]", "value": 95, "unit": "ng/mL"}
    ]},
    {"smiles": "COc1cc2c(Nc3ccc(Sc4nccn4C)c(Cl)c3)c(C#N)cnc2cc1/C=C/CCN1CCN(C)CC1", "values": [
      {"measurement": "concentration at 4 h", "setting": "[1]", "value": 76, "unit": "ng/mL"},
      {"measurement": "concentration at 2 h", "setting": "[2]", "value": 267, "unit": "ng/mL"}
    ]},
    {"smiles": "CCN1CCN(CC/C=C/c2ccc3c(Nc4ccc(Sc5nccn5C)c(Cl)c4)c(C#N)cnc3c2)CC1", "values": [
      {"measurement": "concentration at 4 h", "setting": "[1]", "value": 132, "unit": "ng/mL"},
      {"measurement": "bioavailability", "setting": "[3]", "value": 23, "unit": "%"},
      {"measurement": "Vd", "setting": "[4]", "value": 2.7, "unit": "L/kg"},
      {"measurement": "clearance", "setting": "[5]", "value": 66, "unit": "mL/min/kg"},
      {"measurement": "bioavailability", "setting": "[6]", "value": 17, "unit": "%"},
      {"measurement": "Papp", "setting": "[7]", "value": 0.45, "unit": "×10⁻⁶ cm/s"},
      {"measurement": "AUC(0-inf)", "setting": "[8]", "value": 988, "unit": "ng·h/mL"},
      {"measurement": "AUC(0-inf)", "setting": "[9]", "value": 204, "unit": "ng·h/mL"},
      {"measurement": "half-life", "setting": "[10]", "value": 150, "unit": "min"},
      {"measurement": "half-life", "setting": "[11]", "value": 16.5, "unit": "min"},
      {"measurement": "Cmax", "setting": "[12]", "value": 510, "unit": "ng/mL"},
      {"measurement": "bioavailability", "setting": "[13]", "value": 13, "unit": "%"},
      {"measurement": "Cmax", "setting": "[14]", "value": 61, "unit": "ng/mL"},
      {"measurement": "Vd", "setting": "[15]", "value": 7.6, "unit": "L/kg"},
      {"measurement": "half-life", "setting": "[16]", "value": 108, "unit": "min"},
      {"measurement": "half-life", "setting": "[17]", "value": 54, "unit": "min"},
      {"measurement": "AUC(0-inf)", "setting": "[18]", "value": 2170, "unit": "ng·h/mL"},
      {"measurement": "half-life", "setting": "[19]", "value": 21, "unit": "min"},
      {"measurement": "Vd", "setting": "[20]", "value": 5.7, "unit": "L/kg"},
      {"measurement": "clearance", "setting": "[21]", "value": 70.3, "unit": "mL/min/kg"},
      {"measurement": "Cmax", "setting": "[22]", "value": 298, "unit": "ng/mL"},
      {"measurement": "clearance", "setting": "[23]", "value": 35.7, "unit": "mL/min/kg"},
      {"measurement": "concentration at 2 h", "setting": "[2]", "value": 494, "unit": "ng/mL"}
    ]},
    {"smiles": "CN1CCN(CC/C=C/c2ccc3c(Nc4ccc(Sc5nccn5C)c(Cl)c4)c(C#N)cnc3c2)CC1", "values": [
      {"measurement": "concentration at 4 h", "setting": "[1]", "value": 85, "unit": "ng/mL"},
      {"measurement": "concentration at 2 h", "setting": "[2]", "value": 368, "unit": "ng/mL"}
    ]},
    {"smiles": "Cn1ccnc1Sc1ccc(Nc2c(C#N)cnc3cc(/C=C/CN4CCCC4)ccc23)cc1Cl", "values": [
      {"measurement": "concentration at 4 h", "setting": "[1]", "value": 11, "unit": "ng/mL"},
      {"measurement": "concentration at 1 h", "setting": "[24]", "value": 72, "unit": "ng/mL"}
    ]}
  ]
}
